# Results of several laboratories.
# Protocols differ between the studies behind these lines.
# Target: Casein kinase I isoform alpha (CSNK1A1, Homo sapiens, UniProt P48729)
SMILES,test,setting,measurement,value
O=c1[nH]c2ccccc2n1C1CCN(Cc2ccc(-c3[nH]c4cc5ncnc5cc4nc3-c3ccccc3)cc2)CC1,cell-free assay,0.5 µM,remaining signal,96%
N#CC1(c2ccccn2)CCN(Cc2cc(C(=O)O)c(=O)n3ccccc23)CC1,"cell-free assay, competition with immobilised ligand",1 µM,remaining binding,100%
Nc1ncc(-c2nc(N3CCOCC3)nc(N3CCOCC3)n2)c(C(F)F)n1,"binding, competition with immobilised ligand",10 µM,remaining binding,72%
Cn1cc(-c2cc(F)cc(N3CCn4c(cc5c4CCCC5)C3=O)c2CO)cc(Nc2ccc(N3CCN(C4COC4)CC3)cn2)c1=O,"enzyme activity, inhibitor",0.1 µM,inhibition,4%
Cn1cncc1[C@](O)(COc1ccc(C#N)cc1-c1ccc(OC(F)(F)F)cc1)c1ccc(C#N)cc1,"cell-free assay, competition with immobilised ligand",1 µM,remaining binding,100%
COc1ncccc1-c1cnn2ccc(N3CCN(C(=O)OC(C)C)CC3)nc12,"binding, competition with immobilised ligand",1 µM,remaining binding,100%
Cn1cc(-c2cccc(N3CCc4c(sc5c4CC(C)(C)C5)C3=O)c2CO)cc(Nc2ccncn2)c1=O,"enzyme activity, inhibitor",1 µM,inhibition,6%
Cc1nn(C)cc1-c1nc2c(N3CCN(Cc4ccc(Cl)cc4)CC3)c(Cl)cnc2[nH]1,"binding, competition with immobilised ligand",1 µM,remaining binding,77%
